Test results as given in ChEMBL document CHEMBL5537144, “Biological evaluation of carbohydrate-based aprepitant analogs for neuroblastoma treatment” (Eur J Med Chem, 2024).
The source made the active and inactive calls. The rule behind the calls is not given here.

Assays:
[1] = Cytotoxicity against human Kelly cells assessed as inhibition of cell viability incubated for 72 hrs by MTT assay; format: functional, cell-based
Method in brief: (§1)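 MTT assay. Cells were seeded and, after 24 h, treated for 72 h with graded concentrations: 0–400, 0–50 or 0–100 μM depending on compound, with aprepitant at 0–100 μM. Media were DMEM for SH-SY5Y, DMEM/F12 for RPE-1 and RPMI for Kelly, each with 10% FBS, at 37 °C and 5% CO2.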

[2] = test system: Kelly; assay: Induction of cell cycle arrest at G2/M phase in human Kelly cells at 15 uM incubated for 48 hrs by flow cytometry; format: functional, cell-based
Method in brief: (§2)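 For cell cycle analysis, Kelly cells were treated 48 h with analogs at 20 or 40 μM or aprepitant at 15 μM. Cells were then harvested, fixed and stained with PI/RNase. G0/G1, S and G2/M fractions were measured by flow cytometry; mean ± SEM, n = 3 independent experiments.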

[3] = Cytotoxicity against human RPE-1 cells assessed as inhibition of cell viability incubated for 72 hrs by MTT assay; format: toxicity, cell-based; details: RPE-1 cells (TERT-RPE1); method in brief: as §1
[4] = Selectivity index, ratio of IC50 for human RPE-1 cells to IC50 for human Kelly cells
Method in brief: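 Selectivity index is IC50 in nonmalignant RPE-1 divided by IC50 in the cancer line (Kelly or SH-SY5Y). The index was calculated in each individual experiment and then averaged.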

[5] = test system: Kelly; assay: Induction of cell cycle arrest at S phase in human Kelly cells at 15 uM incubated for 48 hrs by flow cytometry; format: functional, cell-based; method in brief: as §2
[6] = test system: SH-SY5Y; assay: Cytotoxicity against human SH-SY5Y cells assessed as inhibition of cell viability incubated for 72 hrs by MTT assay; format: functional, cell-based; method in brief: as §1

Question: With `C[C@@H](O[C@@H]1O[C@H](CO)[C@@H](O)[C@H](N=[N+]=[N-])[C@H]1OCc1ccc(F)cc1)c1cc(C(F)(F)F)cc(C(F)(F)F)c1` as the compound, how does the IC50 [1] read?
Answer: The IC50 was 16.8 µM.

Question: What does the source list for `C[C@@H](O[C@H]1OCCN(Cc2n[nH]c(=O)[nH]2)[C@H]1c1ccc(F)cc1)c1cc(C(F)(F)F)cc(C(F)(F)F)c1` [APREPITANT]?
Answer: Activity [2]: inactive; IC50 [1]: 15.1 µM; IC50 at 72 h [3]: 176 µM; Ratio IC50 [4]: 11.7; Activity [5]: Active

Question: Which IC50 [1] does the source give for `C[C@@H](O[C@@H]1O[C@@H]2CO[C@@H](c3ccccc3)O[C@@H]2[C@H](O)[C@H]1OCc1ccc(F)cc1)c1cc(C(F)(F)F)cc(C(F)(F)F)c1` here?
Answer: Its IC50 is 48.5 µM.

Question: What about the IC50 at 72 h [3] of the same compound?
Answer: The IC50 at 72 h was 251 µM.

Question: What about the “Ratio IC50” value [4] of the same compound?
Answer: The value was 4.6.

Question: Which IC50 [1] does the source give for `C[C@@H](O[C@H]1O[C@@H]2CO[C@@H](c3ccccc3)O[C@H]2[C@H](N=[N+]=[N-])[C@H]1OCc1ccc(F)cc1)c1cc(C(F)(F)F)cc(C(F)(F)F)c1` here?
Answer: The IC50 was 234 µM.

Question: What does the source list for `C[C@@H](O[C@H]1O[C@H](CO)[C@@H](O)[C@H](N)[C@H]1OCc1ccc(F)cc1)c1cc(C(F)(F)F)cc(C(F)(F)F)c1`?
Answer: IC50 [1]: 33.6 µM; IC50 at 72 h [3]: 146 µM; Ratio IC50 [4]: 4.3

Question: For `C[C@@H](O[C@H]1O[C@@H]2CO[C@@H](c3ccccc3)O[C@@H]2[C@H](O)[C@H]1OCc1ccc(F)cc1)c1cc(C(F)(F)F)cc(C(F)(F)F)c1`, which IC50 [1] is on record?
Answer: Its IC50 is 112 µM.

Question: What about the IC50 [6] of the same compound?
Answer: Its IC50 is 128 µM.

Question: With `C[C@@H](O[C@@H]1O[C@@H]2CO[C@@H](c3ccccc3)O[C@H]2[C@H](N=[N+]=[N-])[C@H]1OCc1ccc(F)cc1)c1cc(C(F)(F)F)cc(C(F)(F)F)c1` as the compound, how does the IC50 [1] read?
Answer: The IC50 was 107 µM.

Question: Which IC50 [1] does the source give for `C[C@@H](O[C@H]1O[C@H](CO)[C@@H](O)[C@H](N=[N+]=[N-])[C@H]1OCc1ccc(F)cc1)c1cc(C(F)(F)F)cc(C(F)(F)F)c1` here?
Answer: The IC50 was 88.4 µM.

Question: Which IC50 [1] does the source give for `C[C@@H](O[C@H]1O[C@@H]2CO[C@@H](c3ccccc3)O[C@H]2[C@H](N)[C@H]1OCc1ccc(F)cc1)c1cc(C(F)(F)F)cc(C(F)(F)F)c1` here?
Answer: Its IC50 is 6.3 µM.

Question: What about the IC50 at 72 h [3] of the same compound?
Answer: Its IC50 at 72 h is 92.3 µM.

Question: And the “Ratio IC50” value [4]?
Answer: The value was 14.7.
